Results from publication PMC2755653 (Journal of pharmaceutical sciences, 2009).

Tests used:
[1] = test system: MDCKII-WT cells; experiment: Cellular accumulation of radiolabeled drug in MDCKII-WT cell monolayers; type: cell-based, canine; conditions: for increase in cellular accumulation compared to control: 0.03% w/w Pluronic P85 (CMC)
[2] = target: P-gp (Homo sapiens, UniProt P08183); experiment: Cellular accumulation of radiolabeled drug in MDCKII-MDR1 cell monolayers; type: cell-based; conditions: for change in cellular accumulation at Pluronic P85 concentrations above the CMC / change in cellular accumulation with Pluronic P85 up to the CMC / cellular accumulation at 0.5% w/w P85 versus control without P85 / increase in cellular accumulation compared to control: MDR1 cells; for (WT/MDR1) accumulation ratio: nelfinavir
[3] = Cell-free equilibrium dialysis with Pluronic P85; type: physicochemical; conditions: for time to equilibrium: equilibrium dialysis, MWCO 50,000 membrane, 37°C
In short: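 Two-chamber dialysis across a 50,000 Da MWCO membrane at 37°C, stirred, in pH 7.4 HEPES/bicarbonate buffer. Radiolabeled test compound was in the donor and buffer in the receiver. Below CMC, P85 was on both sides. For micellar levels, the receiver held 0.025% w/w and the donor target plus 0.005% w/w. Free fraction was receiver/donor concentration; a transfer-rate model was fitted.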

[4] = cited from earlier work
[5] = at the CMC of Pluronic P85 (0.03% w/w; printed 0.035% w/w for nelfinavir)

P-gp, sequence (P08183 whole entry): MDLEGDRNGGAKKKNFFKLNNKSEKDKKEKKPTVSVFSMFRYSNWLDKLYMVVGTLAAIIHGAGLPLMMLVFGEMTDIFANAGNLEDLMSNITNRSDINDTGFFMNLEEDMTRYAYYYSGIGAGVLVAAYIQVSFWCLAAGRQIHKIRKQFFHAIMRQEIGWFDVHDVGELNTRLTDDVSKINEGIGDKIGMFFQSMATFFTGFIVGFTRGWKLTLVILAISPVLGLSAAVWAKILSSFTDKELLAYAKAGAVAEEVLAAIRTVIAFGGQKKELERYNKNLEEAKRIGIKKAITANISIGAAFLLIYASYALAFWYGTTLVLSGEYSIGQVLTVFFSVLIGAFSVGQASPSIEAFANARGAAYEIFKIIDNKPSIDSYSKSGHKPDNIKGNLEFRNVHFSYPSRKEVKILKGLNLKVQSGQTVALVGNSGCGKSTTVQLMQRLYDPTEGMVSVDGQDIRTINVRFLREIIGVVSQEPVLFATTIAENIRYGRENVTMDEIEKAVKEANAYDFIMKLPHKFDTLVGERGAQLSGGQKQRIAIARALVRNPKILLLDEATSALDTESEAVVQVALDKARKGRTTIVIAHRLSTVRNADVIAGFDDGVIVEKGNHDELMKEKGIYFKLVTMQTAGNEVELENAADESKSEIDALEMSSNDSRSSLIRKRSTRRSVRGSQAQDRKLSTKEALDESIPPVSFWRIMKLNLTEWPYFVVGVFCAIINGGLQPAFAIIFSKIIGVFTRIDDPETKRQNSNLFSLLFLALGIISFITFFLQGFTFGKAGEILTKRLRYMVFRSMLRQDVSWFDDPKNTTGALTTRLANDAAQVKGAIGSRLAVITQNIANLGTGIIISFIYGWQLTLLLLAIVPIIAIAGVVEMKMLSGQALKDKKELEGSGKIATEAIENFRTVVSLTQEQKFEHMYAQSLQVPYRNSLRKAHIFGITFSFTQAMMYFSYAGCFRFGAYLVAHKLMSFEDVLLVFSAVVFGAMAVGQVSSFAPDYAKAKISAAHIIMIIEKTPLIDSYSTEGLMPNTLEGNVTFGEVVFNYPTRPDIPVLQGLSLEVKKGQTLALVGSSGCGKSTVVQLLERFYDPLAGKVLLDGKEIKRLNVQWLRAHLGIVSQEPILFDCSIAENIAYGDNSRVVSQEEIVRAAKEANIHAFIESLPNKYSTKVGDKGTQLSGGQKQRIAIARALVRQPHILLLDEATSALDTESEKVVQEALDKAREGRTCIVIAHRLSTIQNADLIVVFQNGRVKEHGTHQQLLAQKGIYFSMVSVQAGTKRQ

change in cellular accumulation at Pluronic P85 concentrations above the CMC [2]	change in cellular accumulation with Pluronic P85 up to the CMC [2]	equilibrium free fraction ([3]; 0.5% w/w Pluronic P85)	equilibrium free fraction ([3]; absence of Pluronic P85)	equilibrium free fraction [3, 5]	time to equilibrium [3]	equilibrium free fraction ([3]; 0.1% w/w Pluronic P85)	cellular accumulation at 0.5% w/w P85 versus control without P85 [2]	drug free ([3]; 0.5% w/w Pluronic P85) [%]	SMILES	change in cellular accumulation at Pluronic P85 concentrations above the CMC [1]	change in cellular accumulation with Pluronic P85 up to the CMC [1]	cellular accumulation at 0.5% w/w P85 versus control without P85 [1]	increase in cellular accumulation compared to control [1] [fold]	further results
									COc1cc2c(cc1OC)CN(CCc1ccc(NC(=O)c3cccc4c(=O)c5cccc(OC)c5[nH]c34)cc1)CC2 [GF120918]					increase in nelfinavir accumulation compared to control ([1]; highest concentration of GF120918 used): 5 fold; Emax (maximal effect on nelfinavir accumulation) ([1]; sigmoid Emax model, mean ± SE): 4.76 ± 0.2 DPM normalized to stock / mg protein
significant decline	significant increase	0.871 ± 0.095	1.057 ± 0.212	0.984 ± 0.083	~ 20 hrs				Nc1nc(NC2CC2)c2ncn([C@H]3C=C[C@@H](CO)C3)c2n1 [abacavir]	significant decline	no significant increase			drug associated with the micelles ([3]; 0.5% w/w Pluronic P85): roughly 10%
no effect			0.994 ± 0.06		~ 15 hrs	0.968 ± 0.04			OC[C@@H](O)[C@@H](O)[C@H](O)[C@H](O)CO [mannitol]	no effect				
decreased significantly	increased significantly		0.953 ± 0.109	0.941 ± 0.045	~ 50 hrs	0.194 ± 0.02	not statistically different	5	Cc1c(O)cccc1C(=O)N[C@@H](CSc1ccccc1)[C@H](O)CN1C[C@H]2CCCC[C@H]2C[C@H]1C(=O)NC(C)(C)C [nelfinavir]	decreased significantly	no statistically significant enhancement	significantly lower than WT control	1.3	increase in cellular accumulation compared to control ([2]; 0.03% w/w Pluronic P85): 6 fold; (WT/MDR1) accumulation ratio ([2]; 0.03% w/w P85): 1.4; (WT/MDR1) accumulation ratio ([2]; 0.5% w/w P85 (highest dose)): 1.23; (WT/MDR1) accumulation ratio ([2]; absence of P85, 3 h accumulation): 6; drug free ([3]; 0.1% w/w Pluronic P85): 20%
decline in accumulation	significant increase in accumulation	0.068 ± 0.007	0.827 ± 0.114	0.744 ± 0.031			not significantly different	7	CC(C)(C)NC(=O)[C@@H]1C[C@@H]2CCCC[C@@H]2CN1C[C@@H](O)[C@H](Cc1ccccc1)NC(=O)[C@H](CC(N)=O)NC(=O)c1ccc2ccccc2n1 [saquinavir]	decline in accumulation	significant increase in accumulation	not significantly different		
significant only at 0.5% w/w									CC[C@]1(O)C[C@@H]2CN(CCc3c([nH]c4ccccc34)[C@@](C(=O)OC)(c3cc4c(cc3OC)N(C)[C@H]3[C@@](O)(C(=O)OC)[C@H](OC(C)=O)[C@]5(CC)C=CCN6CC[C@]43[C@@H]65)C2)C1 [vinblastine]	significant only at 0.5% w/w			3	log P [4]: 1.89; increase in cellular accumulation compared to control ([2]; 0.05% w/w Pluronic P85 (maximum)): 21 fold; increase in cellular accumulation compared to control ([2]; 0.5% w/w Pluronic P85): 10 fold
